From ChEMBL document CHEMBL5108071, “Potent and Specific Activators for Mitochondrial Sirtuins Sirt3 and Sirt5” (J Med Chem, 2022)

Columns and labels:
[1] = target: T1, NAD-dependent protein deacylase sirtuin-5, mitochondrial (Homo sapiens, UniProt Q9NXA8); test: Binding affinity to N-terminal his-tagged human SIRT5 (34 to 302 residues) expressed in Escherichia coli assessed as dissociation constant using NAD+ as substrate
Procedure, shortened: (§1)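 MST binding: Sirt5 labelled 2 h at room temperature in the dark with twofold molar excess FITC in PBS pH 7.4, free dye removed; 10 nM labelled protein incubated with ligand plus saturating 0.5 mM peptide or 5 mM NAD+ in PBS, 10% DMSO, 30 min on ice; read at 25 °C.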

[2] = target: T1, NAD-dependent protein deacylase sirtuin-5, mitochondrial; test: Binding affinity to N-terminal his-tagged human SIRT5 (34 to 302 residues) expressed in Escherichia coli assessed as dissociation constant using CPS1-succK537 peptide as substrate; procedure, shortened: as §1

T1 sequence (Q9NXA8 whole entry, the tested form may be a part): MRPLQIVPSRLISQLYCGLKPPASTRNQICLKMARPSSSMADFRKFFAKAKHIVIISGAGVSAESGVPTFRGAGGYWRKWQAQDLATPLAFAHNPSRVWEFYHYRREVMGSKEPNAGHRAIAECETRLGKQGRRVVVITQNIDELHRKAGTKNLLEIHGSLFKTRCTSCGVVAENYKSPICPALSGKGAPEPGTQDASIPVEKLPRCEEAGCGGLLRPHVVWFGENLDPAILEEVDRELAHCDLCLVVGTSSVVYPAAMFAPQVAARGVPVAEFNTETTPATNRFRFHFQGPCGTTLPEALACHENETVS

- Kd [1]: 28 µM
- Kd [2]: 24 µM
Structure (SMILES): CCOC(=O)C1=CN(C(=O)c2ccccc2)C=C(C(=O)OCC)C1c1ccsc1
